UPR CHOP act – activators of apoptotic CHOP UPR arm, primary screen, cell-based, CHO-CHOP luciferase reporter, luminescence, uHTS; UPR activation; percent of tunicamycin response over DMSO baseline; activation, % at 10 µM; 330,000 compounds, 0.34% hits;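 active = at 10 µM dose, activation of 40% or more, normalized to positive control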
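System: CHO-CHOP luciferase reporter cell line | Buffer or medium: F12 medium containing 10% fetal bovine serum | Doses: One dose, 10 µM in 0.5% DMSO | Times: 6 h compound exposure at 37 °C after overnight seeding | Signal: Luciferase luminescence | Read-out: % activation vs tunicamycin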
XBP1 UPR activ – activators of adaptive XBP1 UPR arm, primary screen, cell-based, CHO-XBP1 luciferase reporter, luminescence, uHTS; AID 463104, 2010; IRE1-XBP1 UPR activation; percent of tunicamycin response, DMSO as zero; activation, % at 20 µM; 330,000 compounds, 0.33% hits;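 active = versus positive control, 20 µM dose yields 30% or more activation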
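Assay system: IRE1-XBP1 luciferase reporter CHO line. Input: 1000 cells/well. Buffer or medium: F12 with 10% serum. Doses: 20 µM, 1% DMSO. Times: overnight seeding at 37 °C, 6 h compound treatment at 37 °C. Technique: Steady-Glo luciferase glow luminescence, 10 min after reagent addition.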
T cell HTS – modulators of CD8 T cell-vesicle binding, primary screen, mouse 2C CD8+ T cells, flow cytometry; 2C CD8+ T cell-vesicle binding; active compounds read low; response (vesicle binding), % at 7 µM; 330,000 compounds, 0.068% hits; AID 2052, 2009;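 active = response, share of CD8 T cells binding vesicles, and their 90th percentile fluorescence all below set limits, cut at about 80% in these data, passing the limit was not always enough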;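 also: values below 100% mean blocked vesicle binding to the CD8+ T cells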
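Test system: purified 2C TCR transgenic mouse naive CD8+ T cells. Probe or stimulus: QL9-peptide-loaded Drosophila micro-vesicles bearing Ld, ICAM-1 and B7-1. Incubation: binding step 1.5 h, 37 °C, antibody labelling 20 min, ice. Measured by: flow cytometry of vesicle-bound cells.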
B2AR ag – beta2AR agonists driving receptor internalization, primary screen, cell-based, FAP fluorogen, flow cytometry; Beta-2 adrenergic receptor (Homo sapiens), P07550; Am2.2-beta2AR cells; response, % (test concentration not listed); 340,000 compounds, 0.43% hits; AID 504454, 2011;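 active = response above a set limit, near 3 SD of response in nonfluorescent compounds, cut at about 42% in these data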
Target sequence (P07550 whole entry, looked up): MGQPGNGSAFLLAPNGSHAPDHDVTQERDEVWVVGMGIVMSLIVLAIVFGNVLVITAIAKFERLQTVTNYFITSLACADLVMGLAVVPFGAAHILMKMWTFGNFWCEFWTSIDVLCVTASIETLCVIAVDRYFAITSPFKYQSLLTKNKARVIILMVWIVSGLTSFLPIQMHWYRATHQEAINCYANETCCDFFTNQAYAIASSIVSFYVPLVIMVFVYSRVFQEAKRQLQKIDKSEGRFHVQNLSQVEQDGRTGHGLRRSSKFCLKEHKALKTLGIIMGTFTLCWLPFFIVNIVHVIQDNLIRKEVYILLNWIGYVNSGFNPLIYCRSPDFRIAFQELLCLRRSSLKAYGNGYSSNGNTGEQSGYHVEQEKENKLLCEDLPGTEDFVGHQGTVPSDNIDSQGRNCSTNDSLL
CHOP UPR conf – activators of apoptotic CHOP UPR arm, confirmation, cell-based, CHO-CHOP luciferase reporter, single concentration | shares compounds with UPR CHOP act | CHO-CHOP cells, CHOP-luciferase reporter luminescence; percent of tunicamycin response, DMSO as zero | activation, % at 10 µM | 1,000 compounds, 64% hits | AID 463112, 2010; in the data active = activation above about 33%
A number is an active result; n = inactive; x = no result given. Sampled rows, rich in hits. Any-hit rate of the full collection: about 1%.

SMILES | UPR CHOP act | XBP1 UPR activ | T cell HTS | B2AR ag | CHOP UPR conf
C/C(=N\NC(=O)C(c1ccccc1)c1ccccc1)c1ccccn1 | 80 | n | n | 46 | 51
Oc1ccc(Nc2nc(-c3ccc4ccccc4c3)cs2)cc1 | 63 | n | n | n | n
O=C(CCl)Nc1c2c(nn1-c1ccccc1)CSC2 | 70.1 | n | n | n | n
NS(=O)(=O)c1ccc(N/N=C/c2cn(-c3ccccc3)nc2-c2cccs2)cc1 | n | n | n | n | x
O=C1C(=O)N(CCN2CCOCC2)C(c2ccc(Cl)cc2)/C1=C(/O)c1ccc(S(=O)(=O)N2CCOCC2)cc1 (stereo unspecified) | n | n | n | n | x
O=C(N/N=C/c1ccc[nH]1)c1cc2ccccc2cc1O | n | n | n | 46 | x
COc1ccc(C(=O)N/N=C(\C)c2ccccn2)cc1OC | 355 | n | n | n | 284
CCN1C/C(=C/c2ccc(OC)c(O)c2)C(=O)/C(=C/c2ccc(OC)c(O)c2)C1 | n | n | n | n | x
Cc1c(/C=N/Nc2nc3ccccc3[nH]2)c2ccccc2n1C | 320.0 | n | n | n | n
COc1ccc(-c2cc(C(F)F)n3ncc(C(=O)n4ccnc4C)c3n2)cc1 | 131 | n | n | 48 | 135
COC(=O)c1ccc(C(=O)OC)c(NC(=S)N2CCC(C(N)=O)CC2)c1 | n | n | n | n | x
Cc1ccc(Sc2nc3ccc(C)cn3c(=O)c2/C=N/O)cc1 | 51.6 | n | n | n | n
O=C(N/N=C/c1ccccc1)C(=O)N/N=C/c1ccccc1 | n | n | n | n | x
COc1ccc(C(=O)OCC(=O)NC(=O)NC(C)C)cc1OC | n | n | n | n | x
CCOC(=O)c1c(-c2ccc(-c3ccccc3)cc2)csc1NC(=O)CNCCN(C)C | 42.4 | n | n | n | 119.3
CC1(C)CC(=O)C(=Cc2cn(-c3ccccc3)nc2-c2ccc(Cl)cc2)C(=O)C1 | 288 | n | n | n | 221
O=C1C(Cl)=C(Nc2ccccc2)C(=O)c2ccccc21 | x | x | n | n | x
CCCN(CCC)c1nc(-c2ccccn2)nc2ccccc12 | 69 | n | n | n | x
COc1ccc(CNC(=O)COc2ccc(C(=O)c3ccc(F)cc3)cc2)cc1 | 56.4 | n | n | n | n
CC(C)N1C/C(=C/c2ccsc2)C(=O)/C(=C/c2ccsc2)C1 | 95.1 | n | n | n | 91.2
CC(C)N(C(C)C)S(=O)(=O)c1ccc(N2CCc3ccccc3C2)nc1 | 64 | n | n | n | n
CCOC(=O)CSc1nnc(NC(=O)c2cccc([N+](=O)[O-])c2C)s1 | n | n | n | n | x
Cc1ccc(C)c(NS(=O)(=O)c2c(C)nn(C)c2C)c1 | n | n | n | n | x
CSc1nncn1/N=C/c1ccccc1F | n | n | n | n | x
C=CCC[C@H](Cc1ccc(F)cc1)C(=O)OC[C@H](C)NC(=O)[C@@H](CC=C)CC(=O)N[C@H](CO)Cc1ccccc1 | n | n | 61 | n | x
SMILES | UPR CHOP act | XBP1 UPR activ | T cell HTS | B2AR ag | CHOP UPR conf
CC(C)c1ccc(NC(=O)/C(C#N)=C/c2ccncc2)cc1 | 59 | n | n | n | 97
CN(C)CCNC(=O)c1coc(=O)c(Br)c1 | n | n | n | n | x
CC(C)Oc1ccc(CCc2n[nH]c(=S)n2-c2ccccc2)cc1 | n | n | n | n | x
CCOC(=O)c1ccc(-n2c(=S)sc3c(=O)[nH]c(C)nc32)cc1 | n | n | n | n | x
CC(C)[C@H](NC(=O)[C@@H]1CSC2c3ccccc3C(=O)N21)C(=O)NCC1CCCO1 (stereo partly specified) | n | n | n | n | x
Cc1cc(NC(=O)Cn2nnc(-c3ccccc3N)n2)no1 | n | n | n | n | x
Cc1cc(NC(=O)/C(C#N)=C/c2ccco2)n(-c2ccccc2)n1 | n | n | n | n | x
O=C(CCSc1ccccc1)Nc1ccccc1Br | n | n | n | n | x
Cc1ccc(C(=O)OCC(=O)Nc2sc3c(c2C#N)CCC3)cc1 | n | n | n | n | x
Cc1cc(N/N=C/c2ccc(F)cc2)nc(-n2nc(C)cc2C)n1 | 73 | n | n | n | n
CCn1nc(NS(=O)(=O)c2ccc(NC(C)=O)cc2)c2cc3cccc(C)c3nc21 | n | n | n | n | x
CC(=O)Nc1ccc(C=NN=C2c3ccccc3-c3ccccc32)cc1 | x | x | x | 92 | x
Cn1c(N)c(C(=O)COC(=O)COc2ccc3ccccc3c2)c(=O)n(C)c1=O | n | n | n | n | x
COc1ccc(Nc2nc(-c3cc4cccc(OC)c4oc3=O)cs2)cc1 | n | n | n | n | x
COC(=O)[C@H](Cc1ccc(O)cc1)NC(=O)Cn1cnc2c(SC)nc(N)nc21 | n | n | n | n | x
COc1cc(/C=C2\COC/C(=C\c3ccc(O)c(OC)c3)C2=O)ccc1O | 140 | n | n | n | 112
CC1(C)CC(=O)C2=C(C1)OC1=C(C(=O)CC(C)(C)C1)C2c1ccc(O)cc1O | 208 | n | n | 93 | n
Oc1ccc(/C=N/N2CCN(C3c4ccccc4-c4ccccc43)CC2)cc1O | 102 | n | n | n | 53
CC1(C)CC(=O)C(=Cc2cn(CCC#N)nc2-c2ccc(Cl)cc2)C(=O)C1 | n | n | n | n | x
CN(C)CC/C=C1\c2ccccc2Sc2cc(F)c(Cl)cc21 | n | n | n | n | x
O=C(NC1CCCC1)C(c1ccc(F)cc1)N(Cc1ccc(F)cc1)C(=O)CCl (stereo unspecified) | 48 | n | n | n | 93
Cc1cc(/C=N\NC(=O)CC(=O)NC2CCCCC2)c(C)n1-c1cccc(Cl)c1Cl | n | n | n | n | x
Cc1cccc(OCC(=O)NNC(=O)Nc2cccc(Cl)c2)c1C | n | n | n | n | x
Cc1ccc2[nH]cc(C(=O)CCl)c2c1 | 348 | n | n | n | 189
CC1(C)Cc2c(c(N3CCOCC3)nc3sc(C(=O)Nc4cccc(Cl)c4)c(N)c23)CO1 | 88 | n | n | n | n
O=C(Cn1cnc2c(cnn2-c2ccccc2)c1=O)NC1CCCC1 | n | n | n | n | x
Cc1ccc2c(C(=O)CCl)c(C)[nH]c2c1 | 479 | n | n | n | 274
Oc1ccc(C=Nc2ccc(N3CCOCC3)cc2)c(O)c1 | n | n | n | n | x
O=C(Oc1oc(-c2ccco2)nc1C=Nc1ccc(Cl)cc1)c1ccco1 | 77 | n | n | n | 76
CCCCC(=O)Nc1sc2c(c1C(=O)OCC)CCC(C=O)=C2Cl | 63 | 33 | n | n | 33

Screening data from PubChem.
